Measurements of several laboratories.
Compare with care: the assays were run in different laboratories. pEC50, pIC50: −log10 of the molar value. ≈ marks a conversion by molar mass, not a printed value.

Structure (SMILES)	organism	test	test system	setting	endpoint	result
N#Cc1ccc(/C=C/c2nc3ccncc3c(=O)n2-c2cccc(C(N)=O)c2)cc1	Enterococcus faecium	microbial growth, broth dilution	NCTC7171		MIC	> 128 µg/mL
C[C@@H](Oc1cc(-n2cnc3ccc(OCC4CCN(C)CC4)cc32)sc1C(N)=O)c1ccccc1C(F)(F)F	Trypanosoma brucei	parasite growth			pEC50	7.80
C=CCCCCCCCCCCCC(O)CC(O)CO (stereo not drawn)	Mycobacterium intracellulare	microbial growth, resazurin	ATCC23068		IC50	> 200 µg/mL
COC(=O)c1ccc2c(c1)C(=Cc1cc(Br)c(O)c(Br)c1)C(=O)N2	Plasmodium berghei	parasite growth, luciferase	human	liver stage	pIC50	5.17
CCCCCCCCCCCCCC(O)CC(O)CO (stereo not drawn)	Candida albicans	microbial growth, broth dilution	ATCC90028		IC50	> 200 µg/mL
O=C(O)c1cn(C2CC2)c2cc(N3CCNCC3)c(F)cc2c1=O	Mycobacterium intracellulare	microbial growth, resazurin	ATCC23068		IC50	0.48 µg/mL
CC(=O)Nc1cccc(-n2c(/C=C/c3ccc(F)cc3)nc3ccccc3c2=O)c1	Enterococcus faecium	microbial growth, broth dilution	NCTC7171		MIC	> 128 µg/mL
O=C1NC(=O)C(c2ccccc2Cl)=C1Nc1cccc(O)c1	Trypanosoma brucei	parasite growth			pEC50	5.70
N#Cc1ccc(/C=C/c2nc3ccccc3c(=O)n2-c2cccc(CC(=O)O)c2)cc1	Enterococcus faecium	microbial growth, broth dilution	NCTC7171		MIC	> 128 µg/mL
NS(=O)(=O)c1ccc(NC=C2C(=O)Nc3ccc4ncsc4c32)cc1	Trypanosoma brucei	parasite growth			pEC50	4.90
O=C(O)c1cn(C2CC2)c2cc(N3CCNCC3)c(F)cc2c1=O	Mycobacterium intracellulare	microbial growth	ATCC23068		pIC50	6.16
Cl.Oc1ccc(-c2nc(-c3ccc(Oc4ccc5c(c4)CNCC5)cc3)no2)cc1	Enterococcus faecium	microbial growth, broth dilution		24 h	MIC	4 µg/mL
CC1=C(C(=O)Nc2ccc3[nH]ncc3c2)C(c2ccc3ccccc3c2)CC(=O)N1 (stereo not drawn)	Trypanosoma brucei	parasite growth			pEC50	5.40
NC(=O)c1cccc(-n2c(/C=C/c3ccc(Cl)cc3)nc3ccncc3c2=O)c1	Enterococcus faecium	microbial growth, broth dilution	NCTC7171		MIC	> 128 µg/mL
CS(=O)(=O)CCNCc1ccc(-c2ccc3ncnc(Nc4ccc(OCc5cccc(C(F)(F)F)c5)cc4)c3c2)o1	Trypanosoma brucei	parasite growth			pEC50	5.70
C[N+](C)(C)CCc1ccc(Oc2ccc(-c3noc(-c4ccc(O)cc4)n3)cc2)cc1.[I-]	Enterococcus faecium	microbial growth, broth dilution		24 h	MIC	8 µg/mL
CCCN(CCS(C)(=O)=O)Cc1ccc(-c2ccc3ncnc(Nc4ccc(OCc5cccc(F)c5)c(Cl)c4)c3c2)o1	Trypanosoma brucei	parasite growth			pEC50	5.70
CC(C)Oc1c(NC(=O)c2ccc(NC(=O)c3ccc(NC(=O)[C@H](CC(N)=O)NC(=O)c4ccc(NC(=O)c5ccc(C#N)cn5)cc4)cc3)c(OC(C)C)c2O)ccc(C(=O)O)c1O	Citrobacter freundii	microbial growth	DSM30039		MIC	0.5 µg/mL (≈ 0.564 µM)
